Experimental data gathered from unrelated publications.
Lines come from different studies, so protocols differ.
Target: Cytoplasmic tyrosine-protein kinase BMX (BMX, Homo sapiens, UniProt P51813)

SMILES	test	conditions	measurement	result
Fc1ccc(-c2nc3n(c2-c2ccncc2)CCS3)cc1	enzyme activity, inhibitor	0.5 µM	remaining activity	104%
CCCS(=O)(=O)Nc1ccc(F)c(C(=O)c2c[nH]c3ncc(-c4ccc(Cl)cc4)cc23)c1F	enzyme activity, inhibitor	1 µM	inhibition	< 20%
Cn1c2c(c3ccc(Cl)c(Cl)c31)C(C#N)C(C)(C)NC2=O (centres unmarked)	thermal stability, DSF	10 µM	ΔTm	-0.1 °C
CC(=O)C1=C(C)N(c2cccc(C(F)(F)F)c2)C(=O)N[C@@H]1c1ccc(C#N)nc1	cell-free assay, competition with immobilised ligand	1 µM	remaining binding	97.4%
Cc1cc(NC(=O)c2cccc3cc(-c4cccc5[nH]nc(N)c45)ccc23)ccc1F	enzyme activity, inhibitor	0.1 µM	activity vs control	108%
Cn1cncc1C1=CN(c2ncnc3[nH]cnc23)CCS1	enzyme activity, inhibitor, radiometric	50 nM	inhibition	13.9%
Oc1ccc(-c2nc(-c3ccncc3)c(-c3ccc(F)cc3)[nH]2)cc1	cell-free assay	0.5 µM	remaining signal	93.9%
CN(c1ccnc(CNc2nc(Nc3ccc4c(c3)CC(=O)N4)ncc2C(F)(F)F)n1)S(C)(=O)=O	cell-free assay, competition with immobilised ligand	1 µM	remaining binding	80%
Cn1c2c(Cl)c(Cl)ccc2c2cc[nH]c(=O)c21	thermal stability, DSF	10 µM	ΔTm	0 °C
Nc1c(C(=O)NCc2ccc(C(=O)NCCCC3CCCCC3)cc2)cnn1-c1ccccc1	cell-free assay, competition with immobilised ligand	0.1 µM	remaining binding	100%
O=C1c2ccccc2-c2n[nH]c3cccc1c23	enzyme activity, inhibitor	0.5 µM	activity vs control	90.8%
CCN(CC)CCNC(=O)c1c(C)[nH]c(/C=C2\C(=O)Nc3ccc(F)cc32)c1C	enzyme activity, inhibitor	10 µM	inhibition	41%
COc1cc2ncnc(Nc3ccc(Oc4ccccc4)cc3C)c2cc1OC	enzyme activity, inhibitor	1 µM	inhibition	35%
Cc1nc(N2CC[C@@H](O)C2)ncc1-c1cc(C(F)(F)F)cc2[nH]ncc12	cell-free assay, competition with immobilised ligand	1 µM	remaining binding	100%
CC(C)[C@H](CO)Nc1nc(Nc2cc(N)cc(Cl)c2)c2ncn(C(C)C)c2n1	enzyme activity, inhibitor	0.5 µM	remaining activity	81.9%
C=CC(=O)Nc1cc(Nc2nccc(Nc3cc(Cl)c(F)cc3C(C)(C)O)n2)c(OC)cc1N1CC[C@@H](N(C)C)C1	enzyme activity, inhibitor	1 µM	inhibition	80%

SMILES	test	conditions	measurement	result
C[S+]([O-])c1ccc(-c2nc(-c3ccncc3)c(-c3ccc(F)cc3)[nH]2)cc1 (centres unmarked)	cell-free assay	0.5 µM	remaining signal	94.4%
Cc1nccc(COC(=O)N2C[C@@H]3[C@@H](CNC(=O)c4ccc5[nH]nnc5c4)[C@@H]3C2)n1	cell-free assay, competition with immobilised ligand	1 µM	remaining binding	88%
COc1cc2nccc(Oc3ccc(NC(=O)c4c5n(n(-c6ccc(F)cc6)c4=O)CCCC5)cc3)c2cc1OC	enzyme activity, inhibitor	0.1 µM	inhibition	22%
Cn1cc(Cl)c2c(Oc3c(F)cc(Nc4cc(Cl)nc(N)n4)cc3F)ccnc21	cell-free assay, competition with immobilised ligand	0.1 µM	remaining binding	97%
Nc1[nH]nc2nnc(-c3c(-c4ccccc4)nn4ccccc34)cc12	enzyme activity, inhibitor	0.5 µM	remaining activity	84.4%
CNC(=O)c1cc(Oc2ccc(NC(=O)Nc3ccc(Cl)c(C(F)(F)F)c3)cc2)ccn1	enzyme activity, inhibitor	0.3 µM	inhibition	-3%
CN(C)C1CCN(CC#Cc2nn(C3CCCC3)c3nc(NCc4ccccc4)ncc23)C1 (centres unmarked)	enzyme activity, inhibitor, FRET	10 µM	inhibition	14%
Cn1c2c(c3ccccc31)C(C#N)C(C)(C)NC2=O (centres unmarked)	thermal stability, DSF	10 µM	ΔTm	-0.4 °C
CCOC(=O)c1cc2cc(-c3cc(C(=O)NCc4ccc(C(=O)O)cc4)nn3C)ccc2[nH]1	cell-free assay, competition with immobilised ligand	0.1 µM	remaining binding	82%
Cn1c2c(Cl)c(Cl)ccc2c2cn[nH]c(=O)c21	thermal stability, DSF	10 µM	ΔTm	0.4 °C
c1ccc(N2CCN(Cc3nc4ccccc4[nH]3)CC2)nc1	cell-free assay, competition with immobilised ligand	1 µM	remaining binding	100%
O=C(Nc1cnn(-c2csc(C(=O)NC3COC3)c2)c1)Nc1ccccc1Cl	enzyme activity, inhibitor	5 µM	remaining activity	106%
C[C@@H](N)[C@H]1CC[C@H](C(=O)Nc2ccncc2)CC1	enzyme activity, inhibitor	0.5 µM	remaining activity	91.2%
Cn1c2c(c3ccc(Cl)c(Cl)c31)C(C#N)C1(CCNCC1)NC2=O (racemic)	thermal stability, DSF	10 µM	ΔTm	-0.3 °C
FC(F)(F)c1ccc(/C=C/c2nc(COc3ccc(CCCCn4ccnn4)cc3)co2)cc1	enzyme activity, inhibitor	0.5 µM	remaining activity	99%
Cc1ccc(Nc2nccc(N(C)c3ccc4c(C)n(C)nc4c3)n2)cc1S(N)(=O)=O	enzyme activity, inhibitor	0.3 µM	inhibition	8%
